Experiment [1] deals with T1, Aminopeptidase N (Sus scrofa) (UniProt P15145).
T1 sequence (whole entry): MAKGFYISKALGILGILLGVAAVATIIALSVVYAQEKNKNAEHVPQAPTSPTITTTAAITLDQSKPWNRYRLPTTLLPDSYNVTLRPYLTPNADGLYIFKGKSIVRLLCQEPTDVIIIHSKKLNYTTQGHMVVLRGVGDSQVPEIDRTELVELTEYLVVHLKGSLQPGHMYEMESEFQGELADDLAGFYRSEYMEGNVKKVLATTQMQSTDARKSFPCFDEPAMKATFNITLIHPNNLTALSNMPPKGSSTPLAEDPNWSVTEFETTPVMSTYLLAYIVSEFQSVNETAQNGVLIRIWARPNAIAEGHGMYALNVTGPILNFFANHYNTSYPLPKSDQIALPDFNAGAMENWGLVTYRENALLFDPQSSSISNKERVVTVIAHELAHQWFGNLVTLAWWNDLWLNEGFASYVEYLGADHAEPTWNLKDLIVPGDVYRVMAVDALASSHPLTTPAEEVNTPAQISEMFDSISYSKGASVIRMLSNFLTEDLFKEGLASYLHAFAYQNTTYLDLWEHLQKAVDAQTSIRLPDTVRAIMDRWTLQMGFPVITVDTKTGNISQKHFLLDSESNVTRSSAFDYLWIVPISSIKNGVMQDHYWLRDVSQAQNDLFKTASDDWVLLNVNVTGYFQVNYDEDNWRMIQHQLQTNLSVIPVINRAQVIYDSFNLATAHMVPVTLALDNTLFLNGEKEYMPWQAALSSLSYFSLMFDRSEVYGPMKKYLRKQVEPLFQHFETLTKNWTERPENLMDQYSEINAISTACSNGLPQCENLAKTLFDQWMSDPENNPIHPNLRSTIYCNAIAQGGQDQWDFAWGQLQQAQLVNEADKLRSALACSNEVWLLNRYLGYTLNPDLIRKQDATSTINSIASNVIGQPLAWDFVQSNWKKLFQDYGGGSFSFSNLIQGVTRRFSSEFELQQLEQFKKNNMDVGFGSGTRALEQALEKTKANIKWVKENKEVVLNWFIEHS
The experiment in a line: Inhibition of cell surface aminopeptidase N (APN/CD13) at 0.3*10e-3 M compound concentration.

The target of experiment [2] is T2, Neprilysin (Rattus norvegicus) (UniProt P07861).
T2 sequence (whole entry): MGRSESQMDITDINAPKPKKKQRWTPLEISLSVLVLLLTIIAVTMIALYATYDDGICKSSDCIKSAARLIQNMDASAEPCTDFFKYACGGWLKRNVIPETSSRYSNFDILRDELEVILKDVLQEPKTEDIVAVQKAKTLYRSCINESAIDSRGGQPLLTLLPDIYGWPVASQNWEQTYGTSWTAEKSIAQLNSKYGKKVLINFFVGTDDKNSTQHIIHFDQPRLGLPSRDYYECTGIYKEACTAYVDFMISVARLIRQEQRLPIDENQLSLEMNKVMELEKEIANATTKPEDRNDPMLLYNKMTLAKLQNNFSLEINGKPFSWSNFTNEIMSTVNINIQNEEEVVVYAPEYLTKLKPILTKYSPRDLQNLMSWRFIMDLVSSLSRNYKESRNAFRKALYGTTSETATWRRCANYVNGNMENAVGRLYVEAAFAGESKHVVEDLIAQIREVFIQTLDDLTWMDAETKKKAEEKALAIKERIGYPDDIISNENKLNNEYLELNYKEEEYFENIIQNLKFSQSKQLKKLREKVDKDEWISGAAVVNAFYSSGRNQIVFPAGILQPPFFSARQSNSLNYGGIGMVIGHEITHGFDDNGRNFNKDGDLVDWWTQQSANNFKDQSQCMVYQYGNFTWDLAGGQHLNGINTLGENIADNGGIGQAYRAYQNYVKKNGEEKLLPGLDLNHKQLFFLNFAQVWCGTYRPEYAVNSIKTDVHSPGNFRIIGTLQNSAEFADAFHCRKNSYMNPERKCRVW
Description: Inhibition of neutral endopeptidase (NEP[…]) at 0.3*10e-3 M compound concentration.

The target of experiment [3] is Aminopeptidase N (Homo sapiens) (UniProt P15144). Description: In vitro inhibition of aminopeptidase N (APN) activity in intact U937 cells in presence of Ala-pNA and 10e-3 M concentration of compound. The experiment is classed as cell-based. Particulars: U-937. In outline: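 Intact U937 cells (5 × 10⁵) incubated 15 min at 37 °C in 0.1 mL peptidase buffer with Ala-pNA (0.5 mg/mL) and compound at 10^-3 M. pNA release read at 405 nm. Remaining activity expressed as percent of uninhibited control; mean of three to ten experiments ± SD.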
Target sequence in this assay (P15144 whole entry): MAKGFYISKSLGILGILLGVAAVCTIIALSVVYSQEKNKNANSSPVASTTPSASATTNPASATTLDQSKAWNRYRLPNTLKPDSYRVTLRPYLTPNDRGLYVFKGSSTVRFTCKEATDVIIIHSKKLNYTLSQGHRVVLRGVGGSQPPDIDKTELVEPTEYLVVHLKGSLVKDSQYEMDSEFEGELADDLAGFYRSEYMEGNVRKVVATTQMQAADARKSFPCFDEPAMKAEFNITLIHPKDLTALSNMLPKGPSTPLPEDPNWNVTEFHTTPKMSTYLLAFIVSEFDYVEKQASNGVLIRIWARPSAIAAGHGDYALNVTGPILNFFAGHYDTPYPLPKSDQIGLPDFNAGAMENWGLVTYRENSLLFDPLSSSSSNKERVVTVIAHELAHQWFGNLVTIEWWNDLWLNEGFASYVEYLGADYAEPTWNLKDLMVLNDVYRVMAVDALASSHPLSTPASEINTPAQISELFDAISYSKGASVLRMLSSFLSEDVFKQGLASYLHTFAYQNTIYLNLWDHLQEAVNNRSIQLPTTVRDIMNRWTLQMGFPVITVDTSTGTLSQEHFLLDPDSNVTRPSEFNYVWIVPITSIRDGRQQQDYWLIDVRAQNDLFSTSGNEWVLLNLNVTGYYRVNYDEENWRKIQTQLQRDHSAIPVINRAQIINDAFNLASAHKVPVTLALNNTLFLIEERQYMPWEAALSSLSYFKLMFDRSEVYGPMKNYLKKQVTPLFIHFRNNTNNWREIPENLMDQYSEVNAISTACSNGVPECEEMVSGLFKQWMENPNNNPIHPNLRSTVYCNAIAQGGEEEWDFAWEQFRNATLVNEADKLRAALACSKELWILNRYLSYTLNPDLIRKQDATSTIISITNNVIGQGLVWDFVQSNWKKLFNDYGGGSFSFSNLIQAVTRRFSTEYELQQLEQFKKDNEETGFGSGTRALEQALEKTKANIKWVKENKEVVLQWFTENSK

Experiment [4] deals with U-937. The experiment in a line: In vitro cytotoxicity towards U937 cell growth was evaluated after 3 days of incubation (10e-4 M). The experiment is classed as functional, Homo sapiens. An outline of the steps:
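Human monoblastic U937 cells in RPMI 1640 with 10% heat-inactivated FCS, 5% CO2, 37 °C; seeded at 0.5 × 10⁵ cells/mL in fresh medium and exposed continuously to 10^-4 M compound for 3 days. Cells then washed twice and counted, and viability determined by trypan blue exclusion.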

In experiment [5] the target is Aminopeptidase N (Homo sapiens) (UniProt P15144). The experiment in a line: Inhibitory concentration of compound towards cell surface aminopeptidase N (APN/CD13) on human U937 cells.
Target sequence in this assay (P15144 whole entry, looked up): as the sequence (P15144 whole entry) above

Where only a bound is given, the exact number is not on record here.

In the case of `O=c1c(O)c(-c2ccc(O)c(O)c2)oc2cc(O)cc(O)c12`, the inhibition (in general, how much of the control response was suppressed) worked out at 73% in experiment [1] and 49% in experiment [2].

In the case of `O=C(O)Cc1cccc2c(=O)c([N+](=O)[O-])c(-c3ccccc3Cl)oc12`, the inhibition in experiment [3] was 76%. In addition, the Cytotoxicity in experiment [4] stood at 30%.

For the molecule `COCOC(=O)Cc1cccc2c(=O)c([N+](=O)[O-])c(-c3ccccc3[N+](=O)[O-])oc12`, the inhibition in experiment [3] is 48%. In experiment [4], this molecule yielded a Cytotoxicity greater than 85%.

Take `COc1cccc(-c2oc3c(CC(=O)O)cccc3c(=O)c2[N+](=O)[O-])c1[N+](=O)[O-]`: the inhibition in experiment [3] was 75%. Further, the Cytotoxicity in experiment [4] is recorded as less than 10%.

For the molecule `O=c1c([N+](=O)[O-])c(-c2ccccc2)oc2ccccc12`, the inhibition in experiment [3] was 30%. For the same molecule, the Cytotoxicity in experiment [4] is less than 10%.

Regarding `COc1ccccc1-c1oc2c(CC(=O)O)cccc2c(=O)c1[N+](=O)[O-]`, the inhibition in experiment [3] is 69%. The molecule also gave a Cytotoxicity in experiment [4] greater than 20%.

With `O=C(O)Cc1cccc2c(=O)c3c(oc12)-c1ccccc1NC(=O)N3`, the inhibition in experiment [3] came to 8%. In experiment [4], this molecule registered a Cytotoxicity of less than 10%.

Turning to `COCOC(=O)Cc1cccc2c(=O)c([N+](=O)[O-])c(-c3ccccc3OCc3ccccc3)oc12`, the inhibition in experiment [3] came out at 32%. This molecule also returned a Cytotoxicity in experiment [4] greater than 95%.

As to `CC(C)C[C@H](NC(=O)[C@@H](O)[C@H](N)Cc1ccccc1)C(=O)O` [UBENIMEX], the inhibition in experiment [3] was found to be 85%. In experiment [4], this molecule yielded a Cytotoxicity greater than 40%.

Consider `COCOC(=O)Cc1cccc2c(=O)c(N)c(-c3ccccc3O)oc12`, for which the inhibition in experiment [3] is 19%. This molecule displayed a Cytotoxicity in experiment [4] greater than 65%.

For the molecule `O=C(O)Cc1cccc2c(=O)c([N+](=O)[O-])c(-c3ccccc3C(=O)OCc3ccccc3)oc12`, in experiment [3], the inhibition came to 77%. In addition, the Cytotoxicity in experiment [4] is on record as greater than 40%.

For `Cl.Nc1c(-c2ccccc2)oc2c(CC(=O)O)cccc2c1=O`, in experiment [3], the inhibition came out at 33%. In experiment [4], the Cytotoxicity is recorded as less than 10%.

Regarding `O=CCc1cccc2c(=O)c([N+](=O)[O-])c(-c3ccccc3)oc12`, the inhibition in experiment [3] was 51%. Besides, in experiment [4], the Cytotoxicity is greater than 40%.

On to `O=c1cc(-c2ccccc2)oc2ccccc12` [FLAVONE], for which the inhibition in experiment [3] amounted to 5%. Also, the Cytotoxicity in experiment [4] was less than 10%.

As for `COc1ccc([N+](=O)[O-])c(-c2oc3c(CC(=O)O)cccc3c(=O)c2[N+](=O)[O-])c1`, in experiment [3], the inhibition was 80%. In experiment [4], this molecule displayed a Cytotoxicity of less than 10%.

Consider `O=c1cc(-c2ccccc2)oc2cc(O)c(O)c(O)c12`, for which the inhibition stood at 57% in experiment [1] and 36% in experiment [2].

For `O=C(O)Cc1cccc2c(O)c3nc4ccccc4c-3oc12`, the inhibition in experiment [3] worked out at 10%. Besides, the Cytotoxicity in experiment [4] was found to be 30%.

Turning to `O=C(O)Cc1cccc2c(=O)c([N+](=O)[O-])c(-c3cccc([N+](=O)[O-])c3)oc12`, the inhibition in experiment [3] amounted to 44%. In experiment [4], this molecule returned a Cytotoxicity of less than 10%.

As for `COC(=O)Cc1cccc2c(=O)c([N+](=O)[O-])c(-c3ccccc3)oc12`, the inhibition in experiment [3] was less than 5%. The molecule also gave a Cytotoxicity in experiment [4] of less than 10%.

Take `COc1cc(-c2oc3cc(O)cc(O)c3c(=O)c2O)ccc1O`: the values for the inhibition in experiment [1] and in experiment [2] were 73% and 49%, respectively.

`O=c1c([N+](=O)[O-])c(-c2ccccc2[N+](=O)[O-])oc2ccccc12`: the inhibition in experiment [3] is less than 5%. The Cytotoxicity in experiment [4] is given as greater than 40%.

As to `O=C(O)Cc1cccc2c(=O)c([N+](=O)[O-])c(-c3ccccc3OCc3ccccc3)oc12`, the inhibition in experiment [3] was 76%. In addition, the Cytotoxicity in experiment [4] is reported as greater than 55%.

For the molecule `O=C(O)Cc1cccc2c(=O)c([N+](=O)[O-])c(-c3ccccc3)oc12`, the inhibition in experiment [3] came out at 68%. For the same molecule, the Cytotoxicity in experiment [4] is less than 10%.

For the molecule `COc1ccc(-c2oc3c(CC(=O)O)cccc3c(=O)c2[N+](=O)[O-])cc1`, in experiment [3], the inhibition came out at 64%. The same molecule came in with a Cytotoxicity in experiment [4] greater than 40%.

On to `O=C(O)Cc1cccc2c(=O)c([N+](=O)[O-])c(-c3ccc([N+](=O)[O-])cc3)oc12`, for which, in experiment [3], the inhibition was 63%. In experiment [4], this molecule showed a Cytotoxicity of less than 10%.

Regarding `O=C(O)Cc1cccc2c(=O)cc(-c3ccccc3)oc12` [MITOFLAXONE], the inhibition in experiment [3] stood at 30%. The molecule also came in with a Cytotoxicity in experiment [4] of less than 10%.

In the case of `O=C(O)Cc1cccc2c(=O)c([N+](=O)[O-])c(-c3ccccc3[N+](=O)[O-])oc12`, in experiment [3], the inhibition stood at 88%. In experiment [4], this molecule displayed a Cytotoxicity of less than 10%. For the same molecule, the concentration for half-maximal inhibition (IC50) (in general, the concentration that gives 50% inhibition) in experiment [5] worked out at 25 µM.

With `O=C(O)Cc1cccc2c(=O)cc(-c3ccccc3[N+](=O)[O-])oc12`, the inhibition in experiment [3] came to 83%. In experiment [4], this molecule had a Cytotoxicity greater than 80%.

For the molecule `COCOC(=O)Cc1cccc2c(=O)c3c(oc12)-c1ccccc1OC(=O)N3`, the inhibition in experiment [3] is 25%. Besides, the Cytotoxicity in experiment [4] is greater than 95%.

`COC(=O)c1ccccc1-c1oc2c(CC(=O)O)cccc2c(=O)c1[N+](=O)[O-]`: in experiment [3], the inhibition worked out at 66%. In experiment [4], this molecule registered a Cytotoxicity of less than 10%.

Regarding `C=CCc1cccc2c(=O)c([N+](=O)[O-])c(-c3ccccc3[N+](=O)[O-])oc12`, in experiment [3], the inhibition was 16%. This molecule gave a Cytotoxicity in experiment [4] of less than 10%.

Turning to `O=C(O)Cc1cccc2c(=O)c3c(oc12)-c1ccccc1OC(=O)N3`, the inhibition in experiment [3] was found to be 19%. The Cytotoxicity in experiment [4] was determined as 30%.

Consider `COc1ccc(-c2oc3c(CC(=O)O)cccc3c(=O)c2[N+](=O)[O-])cc1[N+](=O)[O-]`, for which the inhibition in experiment [3] stood at 61%. This molecule had a Cytotoxicity in experiment [4] of less than 10%.

Source of the values: ChEMBL document CHEMBL1145072, “Synthesis and biological evaluation of novel flavone-8-acetic acid derivatives as reversible inhibitors of aminopeptidase N/CD13” (J Med Chem, 2003).
